Results gathered from unrelated publications.
Compare with care: the assays were run in different laboratories.
Target: Myosin-IIIb (MYO3B, Homo sapiens, UniProt Q8WXR4)
Residues used in one study (Q8WXR4 1-1341): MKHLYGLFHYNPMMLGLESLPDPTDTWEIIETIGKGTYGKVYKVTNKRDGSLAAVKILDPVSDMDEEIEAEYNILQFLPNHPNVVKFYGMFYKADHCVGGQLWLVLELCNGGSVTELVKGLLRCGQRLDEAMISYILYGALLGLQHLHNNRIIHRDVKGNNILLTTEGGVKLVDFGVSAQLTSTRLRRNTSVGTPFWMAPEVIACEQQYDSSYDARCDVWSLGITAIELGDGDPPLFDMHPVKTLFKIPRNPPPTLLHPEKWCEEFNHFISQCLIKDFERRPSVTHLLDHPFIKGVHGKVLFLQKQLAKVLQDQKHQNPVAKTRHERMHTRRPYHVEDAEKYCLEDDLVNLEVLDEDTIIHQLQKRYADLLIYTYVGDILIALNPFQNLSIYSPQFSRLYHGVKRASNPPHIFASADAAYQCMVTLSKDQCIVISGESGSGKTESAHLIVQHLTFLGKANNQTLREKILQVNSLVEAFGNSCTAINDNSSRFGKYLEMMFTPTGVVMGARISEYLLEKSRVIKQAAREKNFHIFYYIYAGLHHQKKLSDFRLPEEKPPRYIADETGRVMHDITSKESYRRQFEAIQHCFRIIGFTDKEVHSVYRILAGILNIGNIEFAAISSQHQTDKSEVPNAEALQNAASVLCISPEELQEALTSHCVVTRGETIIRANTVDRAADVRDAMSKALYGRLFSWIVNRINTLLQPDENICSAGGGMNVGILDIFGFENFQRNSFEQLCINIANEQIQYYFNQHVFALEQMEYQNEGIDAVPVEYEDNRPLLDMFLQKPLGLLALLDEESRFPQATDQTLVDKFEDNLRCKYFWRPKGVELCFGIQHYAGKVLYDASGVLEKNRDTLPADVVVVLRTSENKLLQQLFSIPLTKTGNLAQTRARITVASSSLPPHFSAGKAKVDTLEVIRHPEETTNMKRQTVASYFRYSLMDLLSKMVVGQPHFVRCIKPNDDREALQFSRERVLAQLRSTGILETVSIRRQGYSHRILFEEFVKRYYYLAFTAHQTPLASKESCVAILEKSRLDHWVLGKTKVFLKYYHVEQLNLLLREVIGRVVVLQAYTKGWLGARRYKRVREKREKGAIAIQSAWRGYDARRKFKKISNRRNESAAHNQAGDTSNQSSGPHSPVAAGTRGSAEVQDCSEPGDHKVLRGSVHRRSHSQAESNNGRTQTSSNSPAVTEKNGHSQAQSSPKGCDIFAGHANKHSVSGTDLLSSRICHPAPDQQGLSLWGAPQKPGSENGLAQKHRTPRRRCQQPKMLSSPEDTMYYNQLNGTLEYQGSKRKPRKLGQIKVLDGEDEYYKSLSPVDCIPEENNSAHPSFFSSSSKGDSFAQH

| Structure (SMILES) | observed | method | tested at | remaining binding [%] |
| --- | --- | --- | --- | --- |
| C[C@@H]1CN(c2cc(-c3n[nH]c4ccc(OC5(C)CC5)cc34)ncn2)C[C@H](C)O1 | cell-free assay | competition with immobilised ligand | 0.1 µM | 89 |
| COc1cnc(Nc2cccc(S(N)(=O)=O)c2)nc1N1CCN(c2ccccc2)CC1 | binding | competition with immobilised ligand | 1 µM | 100 |
| c1cnn2ncc(-c3ccnc(N4CCC45COC5)n3)c2c1 | binding | – | 1 µM | 100 |
| O=C(c1ccc(Nc2nccc(-c3cc4ccccc4s3)n2)cc1)N1CCC(N2CCCC2)CC1 | binding | competition with immobilised ligand | 1 µM | 100 |
| C[C@H]1CCN(c2nccc(-c3cnn4ncccc34)n2)C1 | binding | – | 1 µM | 100 |
| CCC(=O)N[C@H]1CC[C@@H](C(=O)N(C)c2ccc(-c3nc4ccccc4o3)cc2)C1 | cell-free assay | competition with immobilised ligand | 1 µM | 98 |
| Cc1cnn2ncc(-c3ccnc(N(C)C)n3)c2c1 | binding | – | 1 µM | 80 |
| O=C(c1ccc(Nc2ncc(Cl)c(-c3ccc(Cl)s3)n2)cc1)N1CCC(N2CCCC2)CC1 | binding | competition with immobilised ligand | 1 µM | 100 |
| COc1ncc2cc3ccccc3nc2c1C#N | binding | competition with immobilised ligand | 5 µM | 96 |
| COc1ccnn2ncc(-c3ccnc(N(C)C)n3)c12 | binding | – | 1 µM | 100 |
| O=C(NCCCN1CCOCC1)c1ccc(Nc2nccc(-c3cc4ccccc4s3)n2)cc1 | binding | competition with immobilised ligand | 1 µM | 100 |
| N#CC1(c2ccccn2)CCN(Cc2cc(C(=O)N3CCCC3)c(=O)n3ccccc23)CC1 | cell-free assay | competition with immobilised ligand | 1 µM | 100 |
| C[C@@H](c1ccc(-n2cnc3c(N)ncnc32)cc1)N1CCc2nn(C)c(Cc3ccccc3)c2C1=O | binding | competition with immobilised ligand | 0.1 µM | 77 |
| O=C(N[C@H]1CCCCC/C=C\C2C[C@@]2(C(=O)O)NC(=O)[C@@H]2C[C@@H](Oc3ccncc3)CN2C1=O)OC1CCCC1 (stereo partly drawn) | binding | competition with immobilised ligand | 1 µM | 38 |
| COc1cnc(Nc2cccc(S(N)(=O)=O)c2)nc1N1CCN(c2ccccc2)C(=O)C1 | binding | competition with immobilised ligand | 1 µM | 94 |
| C[C@H](c1ccc(F)cc1)N(Cc1cccc(C(=O)O)c1)C(=O)c1cnc2ccccc2c1 | binding | competition with immobilised ligand | 1 µM | 100 |
| CC1CCCN1c1nccc(-c2cnn3ncccc23)n1 (stereo not drawn) | binding | – | 1 µM | 100 |
| O=C(NCC1CCOCC1)c1n[nH]cc1NC(=O)c1c(F)cccc1F | binding | competition with immobilised ligand | 1 µM | 100 |
| CN(C)c1ncc(F)c(-c2cnn3ncccc23)n1 | binding | – | 1 µM | 100 |
| Cc1nc(N2CC[C@@H](O)C2)ncc1-c1cc(C(F)(F)F)cc2[nH]ncc12 | binding | competition with immobilised ligand | 1 µM | 93 |
| CCN1CCN(Cc2ccc(C(=O)Nc3ccc(C)c(Oc4ccc5c(c4)CC(=O)N5)c3)cc2C(F)(F)F)CC1 | binding | competition with immobilised ligand | 1 µM | 100 |
